Data: paper PMC12334575 (Nature Communications, 2025)

Legend:
Type in all cases: cell-based, Candida auris
C. auris CBS12775 = assay: Checkerboard assay coniotin A with caspofungin; conditions: refractory C. auris, checkerboard (Fig. 4a)
C. auris CBS10913 = assay: Intracellular drug accumulation assay; conditions: C. auris CBS10913, 20 µM, 10 min, 30 °C, PBS, silicone oil centrifugation, LC-MS
Summary of the method: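 Yeast subcultured in SDB at 30 °C with shaking to mid-log (OD530 ≈ 0.6), washed twice in PBS and resuspended in PBS. Equilibrated 5 min at 30 °C, then test compound added to 20 µM final for 10 min. Cells spun at 13,000×g through pre-cooled silicone oil; intracellular compound quantified by LC-MS. Biological triplicates.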

C. auris CBS 10913 = assay: High-throughput screening of crude extracts and PFL fractions; conditions: identified in active fractions of WAC11175, result in words
Summary of the method: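 Primary screen: C. auris CBS 10913 colonies grown on YPD agar at 30 °C for 48 h, then suspended in RPMI 1640. 1 µL crude extract or fraction added to 49 µL culture in 384-well format, in duplicate. […] OD530 read after 48 h; hits defined as ≥75% growth inhibition versus untreated. For follow-up, producer strains were regrown on Bennett's agar at 30 °C for 7 days, extracts fractionated on C18, and DMSO-dissolved fractions retested in broth microdilution.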

Row | Molecule | MIC of caspofungin in the presence of coniotin A (C. auris CBS12775) [µg/mL] | Intracellular accumulation (C. auris CBS10913) | Activity against C. auris (C. auris CBS 10913)
1 | CC[C@H](C)C[C@H](C)CCCCCCCCC(=O)N[C@H]1C[C@@H](O)[C@@H](NCCN)NC(=O)[C@@H]2[C@@H](O)CCN2C(=O)[C@H]([C@H](O)CCN)NC(=O)[C@H]([C@H](O)[C@@H](O)c2ccc(O)cc2)NC(=O)[C@@H]2C[C@@H](O)CN2C(=O)[C@H]([C@@H](C)O)NC1=O [Caspofungin] | 2 | measurable accumulation | –
2 | enniatin A1 | – | – | significant activity
3 | enniatin B1 | – | – | significant activity
